From ChEMBL document CHEMBL1124444, “Hydroxyacetophenone-derived antagonists of the peptidoleukotrienes” (1989)

Experiments:
Cavia porcellus [1] = species on record: Cavia porcellus; assay: Percent inhibition of the leukotriene D4 (LTD4)-induced contraction of guinea pig tracheal spirals at 10 uM concentration; NS means data was not statistically significant; format: functional; conditions: Trachea
How it was run: (§1)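 Guinea pig tracheal spirals were split into paired sections in 10 mL baths of modified Krebs at 37 °C, gassed with 95% O₂/5% CO₂, under 2 g resting tension. After 60 min equilibration (washes every 15 min), reproducible contractions to 8 nM LTD₄ or 8 nM LTE₄ were obtained. Compound was added for 10 min, then agonist challenge repeated; percent inhibition is relative to the vehicle-treated paired section.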

Cavia porcellus [2] = species on record: Cavia porcellus; assay: Percent inhibition of the leukotriene D4 (LTD4)-induced contraction of guinea pig tracheal spirals at 10 uM concentration; NS meana data was not statistically significant; format: functional; conditions: Trachea; how it was run: as §1
Cavia porcellus [3] = species on record: Cavia porcellus; assay: Percent inhibition of the leukotriene D4 (LTD4)-induced contraction of guinea pig tracheal spirals at 4 uM concentration; format: functional; conditions: Trachea; how it was run: as §1
Cavia porcellus [4] = species on record: Cavia porcellus; assay: Inhibition of the leukotriene D4 (LTD4)-induced contraction of guinea pig tracheal spirals at 10 uM concentration; format: functional; conditions: Trachea; how it was run: as §1
Cavia porcellus [5] = assay: Compound (50 mg/kg, intraperitoneally) was tested in spontaneously breathing, conscious guinea pigs challenged with aerosolized LTD4 (30-min pretreatment); format: functional
Cavia porcellus [6] = species on record: Cavia porcellus; assay: Percent inhibition of the leukotriene D4 (LTD4)-induced contraction of guinea pig tracheal spirals at 100 uM concentration; format: functional; conditions: Trachea; how it was run: as §1
Cavia porcellus [7] = species on record: Cavia porcellus; assay: Percent inhibition of the leukotriene E4 -induced contraction of guinea pig tracheal spirals at 1 uM concentration; format: functional; conditions: Trachea; how it was run: as §1
Cavia porcellus [8] = species on record: Cavia porcellus; assay: Percent inhibition of the leukotriene E4 -induced contraction of guinea pig tracheal spirals at 10 uM concentration; format: functional; conditions: Trachea; how it was run: as §1
Cavia porcellus [9] = species on record: Cavia porcellus; assay: Percent inhibition of the leukotriene E4 (LTE4)-induced contraction of guinea pig tracheal spirals at 50 uM concentration; format: functional; conditions: Trachea; how it was run: as §1
Cavia porcellus [10] = species on record: Cavia porcellus; assay: Percent inhibition of the leukotriene E4 (LTE4)-induced contraction of guinea pig tracheal spirals at 10 uM concentration; NS means data was not statistically significant.; format: functional; conditions: Trachea; how it was run: as §1
Cavia porcellus [11] = species on record: Cavia porcellus; assay: Percent inhibition of the leukotriene D4 (LTD4)-induced contraction of guinea pig tracheal spirals at 5 uM concentration; format: functional; conditions: Trachea; how it was run: as §1
Cavia porcellus [12] = species on record: Cavia porcellus; assay: Percent inhibition of the leukotriene D4 (LTD4)-induced contraction of guinea pig tracheal spirals at 10 uM concentration; NS means data was not statistically significant.; format: functional; conditions: Trachea; how it was run: as §1
Cavia porcellus [13] = species on record: Cavia porcellus; assay: Percent inhibition of the leukotriene E4 (LTE4)-induced contraction of guinea pig tracheal spirals at 5 uM concentration; format: functional; conditions: Trachea; how it was run: as §1
Cavia porcellus [14] = species on record: Cavia porcellus; assay: Percent inhibition of the leukotriene E4 (LTE4)-induced contraction of guinea pig tracheal spirals at 10 uM concentration; format: functional; conditions: Trachea; how it was run: as §1
Cavia porcellus [15] = species on record: Cavia porcellus; assay: Percent inhibition of the leukotriene E4 ([…])-induced contraction of guinea pig tracheal spirals at 1 uM concentration; NS means data was not statistically significant.; format: functional; conditions: Trachea; how it was run: as §1
Cavia porcellus [16] = species on record: Cavia porcellus; assay: Percent inhibition of the leukotriene E4 (LTE4)-induced contraction of guinea pig tracheal spirals at 1 uM concentration; conditions: Trachea
[17] = molecular target: T1, Cysteinyl leukotriene receptor 1 (Cavia porcellus) (UniProt Q2NNR5); assay: Dissociation constant (KB) […] was evaluated in vitro in isolated guinea pig tracheal strips
T1 sequence (whole entry): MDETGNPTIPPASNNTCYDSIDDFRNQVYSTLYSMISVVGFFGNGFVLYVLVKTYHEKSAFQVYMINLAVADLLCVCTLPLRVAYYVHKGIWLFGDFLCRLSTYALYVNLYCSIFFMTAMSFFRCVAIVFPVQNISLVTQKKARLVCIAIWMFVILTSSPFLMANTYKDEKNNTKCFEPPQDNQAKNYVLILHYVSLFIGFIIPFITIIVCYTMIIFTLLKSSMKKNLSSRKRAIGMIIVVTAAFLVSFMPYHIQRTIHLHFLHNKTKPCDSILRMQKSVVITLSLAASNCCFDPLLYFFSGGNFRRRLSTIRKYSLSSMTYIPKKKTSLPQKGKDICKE

Cavia porcellus [18] = assay: Compound (50 mg/kg, intraperitoneally) was tested in spontaneously breathing, conscious guinea pigs challenged with aerosolized LTD4 (60-min pretreatment); format: functional
[19] = molecular target: T1, Cysteinyl leukotriene receptor 1 (Cavia porcellus); assay: Dissociation constant (KB) versus Cysteinyl leukotriene D4 receptor was evaluated in vitro in isolated guinea pig tracheal strips
Cavia porcellus [20] = species on record: Cavia porcellus; assay: Percent inhibition of the leukotriene E4 (LTE4)-induced contraction of guinea pig tracheal spirals at 50 uM concentration; NS means data was not statistically significant.; format: functional; conditions: Trachea; how it was run: as §1
Cavia porcellus [21] = species on record: Cavia porcellus; assay: Percent inhibition of the leukotriene D4 (LTD4)-induced contraction of guinea pig tracheal spirals at 50 uM concentration; NS means data was not statistically significant.; format: functional; conditions: Trachea; how it was run: as §1
Cavia porcellus [22] = species on record: Cavia porcellus; assay: Percent inhibition of the leukotriene E4 (LTE4)-induced contraction of guinea pig tracheal spirals at 50 uM concentration; NS means data was not statistically significant; format: functional; conditions: Trachea; how it was run: as §1
Cavia porcellus [23] = species on record: Cavia porcellus; assay: Percent inhibition of the leukotriene D4 (LTD4)-induced contraction of guinea pig tracheal spirals at 1 uM concentration; format: functional; conditions: Trachea; how it was run: as §1
Cavia porcellus [24] = species on record: Cavia porcellus; assay: Percent inhibition of the leukotriene D4 (LTD4)-induced contraction of guinea pig tracheal spirals at 10 uM concentration; format: functional; conditions: Trachea; how it was run: as §1
Cavia porcellus [25] = species on record: Cavia porcellus; assay: Percent inhibition of the leukotriene E4 (LTE4)-induced contraction of guinea pig tracheal spirals at 1 uM concentration; format: functional; conditions: Trachea; how it was run: as §1

`COc1cc(C(=O)O)ccc1COc1ccc2c(C)cc(=O)oc2c1` was tested, and the inhibition (Cavia porcellus [1]) was “Not statistically significant”.

`COc1cc(C(=O)O)ccc1COc1ccc(C(C)=O)c(O)c1` was tested, and the inhibition (Cavia porcellus [2]) was “Not statistically significant”.

Compound `CCCc1c(OCc2ccc(C(=O)O)cc2OC)ccc2c(C)cc(=O)oc12` has an inhibition at 4 µM (Cavia porcellus [3]) of 44%, an inhibition at 10 µM (Cavia porcellus [4]) of 78% and a Protection (Cavia porcellus [5]) of 27%.

With `CCCc1c(OCC(O)CNC(CS)C(=O)NCC(=O)O)ccc(C(C)=O)c1O` (stereo not given) the inhibition at 100 µM (Cavia porcellus [6]) was 33%.

With `COc1cc(C(=O)O)ccc1COc1ccc(C(C)=O)c(O)c1Cc1ccccc1` the inhibition at 1 µM (Cavia porcellus [7]) was 39% and the inhibition at 10 µM (Cavia porcellus [8]) was 100%.

In the case of `CCCc1c(OCc2ccc(C(=O)O)cc2OC)ccc(C(=O)N(C)C)c1O`, the inhibition at 50 µM (Cavia porcellus [9]) is reported as 84% and the inhibition (Cavia porcellus [10]) is reported as “Not statistically significant”.

`C/C=C(\c1ccccc1)c1c(OCc2ccc(C(=O)O)cc2OC)ccc(C(C)=O)c1O` showed an inhibition at 5 µM (Cavia porcellus [11]) of 24%.

With `CCCc1c(OCc2cccc(C(=O)O)c2)ccc(C(C)=O)c1O` the inhibition at 10 µM (Cavia porcellus [4]) was 50% and the inhibition at 100 µM (Cavia porcellus [6]) was 100%.

`CCCc1c(OCc2ccccc2C(=O)O)ccc(C(C)=O)c1O` was tested, and the inhibition (Cavia porcellus [12]) was “Not statistically significant” and the inhibition at 100 µM (Cavia porcellus [6]) was 91%.

`CCCc1c(OCc2ccc(C(=O)O)cc2OC)ccc(C(=O)CC)c1O` was tested, and the inhibition at 5 µM (Cavia porcellus [13]) was 73%, the inhibition at 10 µM (Cavia porcellus [14]) was 97% and the inhibition (Cavia porcellus [15]) was “Not statistically significant”.

`CCCc1c(OCc2cccc(/C=C/C(=O)O)c2)ccc(C(C)=O)c1O` was tested, and the inhibition at 4 µM (Cavia porcellus [3]) was 66%, the inhibition at 1 µM (Cavia porcellus [16]) was 41% and the Kb [17] was 630 nM. For the same compound, the Protection (Cavia porcellus [5]) was 19%.

Work on `CCCc1c(OCc2ccc(C(=O)O)cc2OC)ccc(C(=O)OC)c1O` yielded an inhibition at 5 µM (Cavia porcellus [13]) of 52%, a Protection (Cavia porcellus [18]) of 29% and a Kb [17] of 3180 nM.

`CCCc1c(OCCCCc2nnn[nH]2)ccc(C(C)=O)c1O` [TOMELUKAST] showed a Protection (Cavia porcellus [18]) of 49% and a Kb [19] of 180 nM.

In the case of `COc1cc(C(=O)O)ccc1COc1ccc(C(C)=O)c(O)c1CCCC(=O)O`, the inhibition (Cavia porcellus [20]) is reported as “Not statistically significant”.

In the case of `CCCCCCc1c(OCc2ccc(C(=O)O)cc2OC)ccc(C(C)=O)c1O`, the inhibition (Cavia porcellus [21]) is reported as “Not statistically significant”.

For `CCCc1c(OCc2ccc(C(=O)O)cc2OC)ccc(CCC(=O)O)c1O`, the inhibition (Cavia porcellus [22]) was “Not statistically significant”.

`CCCc1c(OCc2ccc(C(=O)O)c(Br)c2)ccc(C(C)=O)c1O` was tested, and the Protection (Cavia porcellus [18]) was 69%, the inhibition at 1 µM (Cavia porcellus [23]) was 30% and the Kb [17] was 170 nM.

`CCCc1c(OCc2ccc(C(=O)O)cc2OC)ccc(C=O)c1O` showed an inhibition at 10 µM (Cavia porcellus [24]) of 54%.

In the case of `CCC(C)c1c(OCc2ccc(C(=O)O)cc2OC)ccc(C(C)=O)c1O` (stereo not given), the inhibition at 10 µM (Cavia porcellus [4]) is reported as 100% and the inhibition at 5 µM (Cavia porcellus [11]) is reported as 85%.

In the case of `C=C(C)Cc1c(OCc2ccc(C(=O)O)cc2OC)ccc(C(C)=O)c1O`, the inhibition at 5 µM (Cavia porcellus [13]) is reported as 82%, the Protection (Cavia porcellus [18]) is reported as 30% and the Kb [17] is reported as 1640 nM. It also gave an inhibition at 1 µM (Cavia porcellus [25]) of 35%.
